SENP8 block-1: SENP8 protease inhibition | AID 2540 | purified SENP8, Z-RLRGG-aminoluciferin cleavage, luminescence | inhibition, % at 10 µM | actives 1.2% (n = 330,000) | Q96LD8; in the data active = inhibition above about 50%
SENP1 FRET inh: blocks the human SENP1 SUMO protease catalytic domain; recombinant SENP1 catalytic domain, CyPet-SUMO1-YPet FRET cleavage; AID 624204; inhibition, % at 10 µM; actives 0.21% (n = 360,000); Q9P0U3;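 active = inhibition at least 30% at 10 µM, raw YFP signal under a set limit, fluorescence ratio 0.5 to 1.5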;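 also: 0% = enzyme with DMSO and 100% = no enzyme wells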
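material = recombinant human SENP1 catalytic domain, His6-tagged | quantity = 20 pM enzyme | reagent = 25 nM SUMO1 FRET substrate | compound dosing = 10 µM single point, 0.5% DMSO | timing = 50 min enzyme reaction, room temperature, light-protected | detection = FRET, CFP and YFP emission | control set = no-enzyme low, enzyme-DMSO high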
SENP8 block-2: SENP8 (human) protease inhibition. recombinant SENP8, Nedd8 substrate fluorescence. inhibition, % at 20 µM. actives 0.64% (n = 360,000). AID 602440; in the data active = inhibition mostly above about 40%, no sharp cut-off; inactive = mostly below about 27%
SENP7 inh: inhibitors of human SENP7 protease. Q9BQF6. recombinant SENP7, Z-RLRGG-aminoluciferin luminescence, 40 min. inhibition, % at 5 µM. actives 1.5% (n = 330,000). AID 434973;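 active = inhibition above about 50% at the single test dose, limit read from the data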;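 also: plate controls were DMSO with enzyme for no effect and no enzyme buffer wells for full effect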
UCH37 inh: human UCH37 deubiquitinating enzyme inhibition | Q9Y5K5 | purified proteasome/UCH37, Ub-AMC cleavage fluorescence | inhibition, % (test concentration not listed) | actives 0.33% (n = 330,000) | AID 588478;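 active = mean inhibition over replicate wells above about 20%, limit read from the data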;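 also: 0% = compound-free wells with enzyme and 100% = wells lacking proteasome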
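Material: Human UCH37 enzyme supplied as purified proteasome complex | Schedule: 30 min preincubation with enzyme, 25 min cleavage at room temperature | Detection: AMC fluorescence 355/460 nm | Measure: % inhibition of Ub-AMC cleavage fluorescence | Controls: Wells without proteasome as full block, compound-free enzyme plus substrate as uninhibited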
SENP6 block: blocks the human protease SENP6; Q9GZR1; Recombinant SENP6 catalytic domain, aminoluciferin luminescence; inhibition, % at 10 µM; actives 1.8% (n = 330,000);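 active = inhibition above about 50% at the single tested dose, limit read from the data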;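 also: plate controls were DMSO wells with enzyme for no effect and DMSO wells lacking enzyme for full effect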
Target sequence (Q9GZR1 628-1112 limits assumed): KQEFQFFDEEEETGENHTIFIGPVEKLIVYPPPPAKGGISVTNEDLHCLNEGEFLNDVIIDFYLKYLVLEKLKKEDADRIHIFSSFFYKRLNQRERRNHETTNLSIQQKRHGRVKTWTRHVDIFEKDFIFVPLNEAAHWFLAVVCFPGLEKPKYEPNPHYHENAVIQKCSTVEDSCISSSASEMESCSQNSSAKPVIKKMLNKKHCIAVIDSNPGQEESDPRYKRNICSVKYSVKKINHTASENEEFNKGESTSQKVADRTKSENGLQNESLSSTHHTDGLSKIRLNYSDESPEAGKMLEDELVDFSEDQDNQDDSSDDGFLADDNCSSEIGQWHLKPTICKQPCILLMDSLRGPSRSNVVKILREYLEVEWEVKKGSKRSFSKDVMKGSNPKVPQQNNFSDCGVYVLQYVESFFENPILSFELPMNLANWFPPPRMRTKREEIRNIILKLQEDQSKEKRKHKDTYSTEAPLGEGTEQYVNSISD
SENP8 conf: confirmation of human SENP8 protease inhibitors. shares compounds with SENP7 inh. Recombinant SENP8, Z-RLRGG-aminoluciferin luminescence, 60 min. inhibition, % at 12.5 µM. actives 40% (n = 6,200). AID 488912;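 active = mean inhibition across replicates above about 50%, limit read from the data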
SENP6 confirm: human SENP6 inhibition, confirmed | shares compounds with SENP7 inh | recombinant SENP6, Z-RLRGG-aminoluciferin luminescence | inhibition, % at 12.5 µM | actives 58% (n = 6,200)
SENP7 conf: confirmation of human SENP7 protease inhibitors; shares compounds with SENP7 inh; recombinant SENP7, Z-RLRGG-aminoluciferin luminescence, 40 min; inhibition, % at 12.5 µM; actives 69% (n = 6,200)
Casp3 select: caspase-3 inhibition (SENP selectivity assay); shares compounds with SENP7 inh; purified caspase-3, Z-DEVD-aminoluciferin luminescence, 60 min; inhibition, % at 12.5 µM; actives 60% (n = 6,200); AID 488918;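 active = mean inhibition above about 50%, limit read from the data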;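 also: plate controls were enzyme with DMSO for no effect and wells without caspase-3 for full effect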
SENP luc ctr: interferes with luciferase luminescence in SENP counter-screen; shares compounds with SENP7 inh; Pre-incubated SENP8/Z-RLRGG-aminoluciferin, luciferase luminescence interference; inhibition, % at 12.5 µM; actives 39% (n = 6,200); AID 488919;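 active = mean inhibition above about 50% when retested at one dose, limit read from the data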;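 also: plate controls were DMSO wells with completed reaction for no effect and substrate without enzyme for full effect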
Active calls of the source: *; i = inactive; x = no result given. This is a sample that favours compounds with a hit; in the whole collection about 2.6% have one here.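 The calls were made as follows, unless noted: active = mean inhibition above about 50% in the one-dose retest (limit read from the data); inactive = the rest.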

SMILES	SENP8 block-1	SENP1 FRET inh	SENP8 block-2	SENP7 inh	UCH37 inh	SENP6 block	SENP8 conf	SENP6 confirm	SENP7 conf	Casp3 select	SENP luc ctr
Cc1cc(NCc2ccccn2)ccc1Br	39	-7	11	53*	1	47	43	40	69*	39	52*
Cc1nc2ccc(NC(=O)c3cccs3)cc2s1	-12	-1	2	-2	1	-7	x	x	x	x	x
Cc1n[nH]c(=S)n1N=Cc1ccc(-c2ccccc2[N+](=O)[O-])o1	x	x	x	x	5	x	x	x	x	x	x
O=C(NCc1ccccc1)c1cc2ccc(O)cc2oc1=O	97*	-28	-489	96*	i	95*	98*	98*	102*	98*	97*
Cc1ccc(S/C=C\C(=O)c2ccccc2)cc1	82*	1	15	92*	3	87*	6	90*	79*	64*	55*
COc1cc(NC(C)CCCN)c2ncccc2c1Oc1ccccc1 (centres undefined)	34	-34	-13	30	3	74*	15	28	18	9	3
Cc1onc(-c2ccccc2Cl)c1C(=O)c1ccccc1	0	2	3	-3	x	-38	x	x	x	x	x
CC(=NO)c1ccc2c(c1)Cc1cc([N+](=O)[O-])ccc1-2	x	2	28	x	x	x	x	x	x	x	x
Nc1c(Cl)ncnc1NN=Cc1cccnc1	x	x	x	x	14	x	x	x	x	x	x
CC(C)(C)NC(=O)COc1ccc(-c2ccccc2)cc1	-1	1	14	32	1	51*	36	28	62*	31	21
Clc1ccc(-n2nnc(-c3cccnc3Cl)n2)cc1Cl	4	2	4	57*	0	21	-12	-4	14	9	0
COc1cccc2sc(N(C)c3ccccc3)nc12	76*	0	16	89*	1	47	-8	83*	96*	78*	83*
Cc1ccc(CSc2nc3ncccc3[nH]2)cc1	64*	-2	11	67*	-2	81*	7	77*	95*	43	81*
COc1ccc(N=Cc2nc(-c3ccccc3)oc2OC(=O)c2ccccc2)cc1	11	-36	4	56*	2	54*	9	7	8	62*	5
Nc1cc(Cl)nc(N/N=C/c2c(O)ccc3ccccc23)n1	32	48*	-20	38	x	58*	37	47	84*	25	13
O=C(Nc1ccc(N2CCCC2)cc1)c1ccccc1F	19	-2	24	9	6	-1	x	x	x	x	x
Cc1ccsc1C(=O)OCc1csc(-c2ccccc2)n1	96*	0	12	99*	3	96*	96*	92*	47	94*	88*
O=c1c2c([nH]c3ccccc13)CCCCCC2	3	1	-14	10	4	0	x	x	x	x	x
COc1cc(/C=N/N(C)C)ccc1OC(=O)c1ccco1	-6	0	7	1	x	-7	x	x	x	x	x
CCn1c(SCC(=O)NN=Cc2ccc(C)s2)nc2ccccc21	x	x	x	x	5	x	x	x	x	x	x
COc1ccc(NC(=S)NN=Cc2cccn2Cc2ccccc2F)cc1	x	x	x	x	0	x	x	x	x	x	x
CCc1nnc2c3cnn(-c4ccccc4)c3ncn12	-7	-3	-235	-1	-4	-4	x	x	x	x	x
O=C(Nc1scc(-c2ccccc2)c1C(=O)O)c1ccco1	47	0	-94	44	9	71*	62*	60*	87*	83*	76*
O=C(CN(Cc1ccco1)S(=O)(=O)c1ccccc1)NN=Cc1cccc(O)c1	x	x	x	x	1	x	x	x	x	x	x
O=C(NN=Cc1cc(Br)c(Br)s1)c1ccncc1	x	x	x	x	4	x	x	x	x	x	x
SMILES	SENP8 block-1	SENP1 FRET inh	SENP8 block-2	SENP7 inh	UCH37 inh	SENP6 block	SENP8 conf	SENP6 confirm	SENP7 conf	Casp3 select	SENP luc ctr
CS(=O)(=O)N(CC(=O)NN=Cc1ccc(OCC(=O)N2CCOCC2)cc1)c1ccccc1Cl	x	x	x	x	3	x	x	x	x	x	x
COc1ccc(C=NNc2nc(-c3cccc(S(=O)(=O)N4CCCC4)c3)cs2)c(OC)c1	x	x	x	x	-83	x	x	x	x	x	x
CSc1ncccc1C(=O)OCC(=O)c1ccccc1	28	3	-1	34	2	53*	7	20	70*	56*	-2
N#Cc1c(C(F)(F)F)cc(-c2cccc(Cl)c2)[nH]c1=O	78*	-144	-268	4	i	74*	91*	91*	96*	74*	89*
Nc1ccccc1C(=O)/C=C/c1ccc2c(c1)OCO2	66*	-3	-7	94*	-1	84*	90*	81*	93*	55*	73*
CN=C1S/C(=C\c2ccc(OCC(=O)OC)c(OC)c2)C(=O)N1C	19	3	-75	41	9	28	x	x	x	x	x
COc1ccc(-c2cc3ccc(O)cc3oc2=O)cc1	83*	-27	-397	58*	i	88*	73*	77*	93*	76*	62*
COc1ccc(-c2csc(C)n2)cc1Br	1	0	10	-1	8	-46	x	x	x	x	x
Cc1nn(-c2ccccc2Cl)c(Cl)c1/C=N/Nc1nc2ccccc2s1	5	-4	-45	81*	x	34	-9	-4	-7	-4	6
CCN(CC)CCNc1ccc(CO)c2sc3ccccc3c(=O)c12	8	22	15	6	5	15	x	x	x	x	x
Cc1ccc(NC(=O)Nc2ccc3c(c2)nc(C)n3C)cc1	16	1	11	12	2	-8	x	x	x	x	x
CCCOc1cc2c(C#N)c(N3CCCC3)nc(N)c2c(N)n1	67*	-23	i	61*	-25	85*	39	75*	39	x	0
Cn1c(Cl)c(C=NOC(=O)c2ccc(Cl)cc2)c2ccccc21	x	x	x	x	-2	x	x	x	x	x	x
O=C(CC1S/C(=N/N=Cc2cccs2)NC1=O)Nc1ccccc1F (centres undefined)	x	x	x	x	5	x	x	x	x	x	x
